Activity calls are given as the source filed them. The calls are words filed in the database; no cut-off is given here.
Columns and labels:
[1] = target: T1, Progesterone receptor (Homo sapiens) (UniProt P06401); experiment: Agonist activity at human progesterone receptor relative to progesterone; assay type: functional
T1 sequence (whole entry): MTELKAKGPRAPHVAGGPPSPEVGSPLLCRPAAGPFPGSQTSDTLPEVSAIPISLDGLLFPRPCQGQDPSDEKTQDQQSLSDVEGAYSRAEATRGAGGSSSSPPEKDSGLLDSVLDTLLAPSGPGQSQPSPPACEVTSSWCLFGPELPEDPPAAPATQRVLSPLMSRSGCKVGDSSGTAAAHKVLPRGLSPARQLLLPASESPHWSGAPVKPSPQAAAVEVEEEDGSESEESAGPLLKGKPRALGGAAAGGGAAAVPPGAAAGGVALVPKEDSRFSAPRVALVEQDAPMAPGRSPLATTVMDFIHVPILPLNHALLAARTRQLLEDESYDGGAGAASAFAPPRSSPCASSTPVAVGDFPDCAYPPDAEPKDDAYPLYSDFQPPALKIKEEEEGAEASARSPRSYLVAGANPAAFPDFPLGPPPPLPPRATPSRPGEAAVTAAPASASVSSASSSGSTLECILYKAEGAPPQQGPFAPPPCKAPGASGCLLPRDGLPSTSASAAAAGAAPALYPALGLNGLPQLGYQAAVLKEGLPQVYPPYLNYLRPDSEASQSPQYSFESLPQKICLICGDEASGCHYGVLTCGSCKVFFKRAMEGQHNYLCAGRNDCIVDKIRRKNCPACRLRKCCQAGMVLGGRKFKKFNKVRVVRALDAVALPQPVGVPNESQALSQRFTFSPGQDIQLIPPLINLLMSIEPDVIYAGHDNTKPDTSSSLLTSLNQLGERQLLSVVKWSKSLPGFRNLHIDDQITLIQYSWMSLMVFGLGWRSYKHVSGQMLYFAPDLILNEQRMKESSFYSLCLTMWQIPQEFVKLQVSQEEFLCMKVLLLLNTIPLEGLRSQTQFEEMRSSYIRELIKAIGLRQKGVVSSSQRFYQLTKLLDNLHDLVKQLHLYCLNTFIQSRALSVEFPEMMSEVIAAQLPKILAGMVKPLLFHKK

[2] = target: T2, Androgen receptor (Homo sapiens) (UniProt P10275); experiment: Agonist activity at human androgen receptor relative to dihydrotestosterone; assay type: functional
T2 sequence (whole entry): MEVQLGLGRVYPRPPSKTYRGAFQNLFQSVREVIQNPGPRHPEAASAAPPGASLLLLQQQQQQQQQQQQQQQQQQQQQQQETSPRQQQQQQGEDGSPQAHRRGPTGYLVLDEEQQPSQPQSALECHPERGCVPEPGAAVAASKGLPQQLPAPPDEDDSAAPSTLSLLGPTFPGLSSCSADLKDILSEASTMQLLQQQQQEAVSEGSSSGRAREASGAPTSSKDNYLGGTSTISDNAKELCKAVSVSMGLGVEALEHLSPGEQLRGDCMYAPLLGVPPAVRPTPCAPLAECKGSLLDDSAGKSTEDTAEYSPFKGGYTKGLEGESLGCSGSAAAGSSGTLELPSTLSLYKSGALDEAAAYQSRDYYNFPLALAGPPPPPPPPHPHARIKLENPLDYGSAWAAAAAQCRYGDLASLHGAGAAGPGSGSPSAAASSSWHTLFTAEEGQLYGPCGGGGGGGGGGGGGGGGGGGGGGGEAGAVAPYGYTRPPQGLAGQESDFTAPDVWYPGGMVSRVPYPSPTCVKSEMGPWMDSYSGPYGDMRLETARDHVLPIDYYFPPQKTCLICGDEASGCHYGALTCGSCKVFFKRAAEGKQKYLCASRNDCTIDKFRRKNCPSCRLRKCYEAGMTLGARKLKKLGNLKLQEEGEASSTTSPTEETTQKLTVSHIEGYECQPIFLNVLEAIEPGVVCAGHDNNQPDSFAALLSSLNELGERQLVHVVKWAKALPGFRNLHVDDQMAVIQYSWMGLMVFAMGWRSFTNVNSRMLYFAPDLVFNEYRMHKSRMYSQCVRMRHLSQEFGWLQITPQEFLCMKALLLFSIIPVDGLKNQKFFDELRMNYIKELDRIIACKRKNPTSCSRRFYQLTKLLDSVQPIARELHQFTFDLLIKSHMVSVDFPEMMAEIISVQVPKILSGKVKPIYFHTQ

[3] = target: T3, Glucocorticoid receptor (Homo sapiens) (UniProt P04150); experiment: Agonist activity at human glucocorticoid receptor relative to Dexamethasone; assay type: functional
T3 sequence (whole entry): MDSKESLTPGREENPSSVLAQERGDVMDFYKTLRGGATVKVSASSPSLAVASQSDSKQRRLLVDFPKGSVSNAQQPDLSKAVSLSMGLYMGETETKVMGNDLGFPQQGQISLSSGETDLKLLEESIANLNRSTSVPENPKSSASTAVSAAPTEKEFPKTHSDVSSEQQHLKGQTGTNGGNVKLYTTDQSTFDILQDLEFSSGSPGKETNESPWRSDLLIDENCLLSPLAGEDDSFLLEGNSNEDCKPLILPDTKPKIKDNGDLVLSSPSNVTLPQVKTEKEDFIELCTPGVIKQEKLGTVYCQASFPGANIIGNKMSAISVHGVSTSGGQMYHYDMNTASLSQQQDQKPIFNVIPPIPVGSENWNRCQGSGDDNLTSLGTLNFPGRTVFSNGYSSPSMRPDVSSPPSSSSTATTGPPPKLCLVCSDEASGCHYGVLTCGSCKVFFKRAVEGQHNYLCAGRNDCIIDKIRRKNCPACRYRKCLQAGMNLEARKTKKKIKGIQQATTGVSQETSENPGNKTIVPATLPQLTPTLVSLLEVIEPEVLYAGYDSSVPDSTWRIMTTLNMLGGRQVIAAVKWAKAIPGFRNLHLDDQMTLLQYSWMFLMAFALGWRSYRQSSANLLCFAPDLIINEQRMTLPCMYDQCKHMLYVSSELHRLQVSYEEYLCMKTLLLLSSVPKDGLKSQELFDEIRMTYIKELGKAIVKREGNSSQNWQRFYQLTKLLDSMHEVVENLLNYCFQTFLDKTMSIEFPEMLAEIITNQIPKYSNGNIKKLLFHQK

Oryctolagus cuniculus = experiment: Progestational activity in New Zealand white rabbit uterine epithelium at 0.10 mg/kg, po after 3 days by Clauberg-McPhail assay; assay type: functional, organism-based; parameters: dose 0.1 mg/kg
Cynomolgus monkey = experiment: Inhibition of ovulation in cynomolgus monkey assessed as reduction of progesterone level after 3 weeks; assay type: functional, organism-based; conditions: Macaca fascicularis
Rattus norvegicus = organism: Rattus norvegicus; experiment: Progestational activity in estrone-treated ovariectomized rat assessed as inhibition of medroxyprogesterone acetate-induced effect on vaginal epithelial thickness; assay type: functional, organism-based
Procedure, shortened: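 Antagonist mode of the estrone-treated ovariectomized rat multi-endpoint model: compound was combined with MPA plus estrone, with vehicle and estrone-only groups. Endpoints were uterine epithelial cell height, vaginal epithelial thickness and mammary alveolar bud proliferation.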

CC1=C[C@@H]([C@@H]2Oc3c(F)cc(F)cc3-c3ccc4c(c32)C(C)=CC(C)(C)N4)CCC1 (stereo in doubt; (-)-5c)
Efficacy [1]: 145%
Efficacy [2]: 177%
Efficacy [3]: 6%
Activity (Oryctolagus cuniculus): Active
Activity (Cynomolgus monkey): Active
Activity (Rattus norvegicus): inactive

— ChEMBL document CHEMBL1157537 (J Med Chem, 2008)
